inhibition, Activity and AUC(0-t) data for 1 compound are collected here from ChEMBL document CHEMBL4339193, “Phenotypic Screening-Based Identification of 3,4-Disubstituted Piperidine Derivatives as Macrophage M2 Polarization Modulators: An Opportunity for Treating Multiple Sclerosis” (J Med Chem, 2019).

The test system of series [1] is RAW264.7. The series can be described thus: Inhibition of M1 polarization in mouse RAW264.7 cells assessed as down regulation of TNFRSF10C mRNA expression at 300 nM measured after 24 hrs by qRT-PCR analysis. It is filed as functional, cell-based. (Quantitative PCR measures a nucleic acid by following its amplification.)
Series [2] deals with Mus musculus. The series can be described thus: Antiinflammatory activity in C57BL/6J mouse model of MOG (35 to 55 residues)/pertussis toxin/complete Freund's adjuvant-induced experimental allergic encephalomyelitis assessed as effect on Treg cell population in draining lymph nodes by measuring change in CD4 level at 200 mg/kg, ig administered daily starting from 7 days post-immunization measured after 13 to 19 days post-immunization by flow cytometry analysis. It is filed as functional, organism-based. The method in brief:
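MOG35-55/CFA EAE mice were dosed daily in saline from day 7 and sampled between days 13 and 19. Spleens and dLNs were mechanically dissociated to single cells. CNS cells came from collagenase IV digestion and a 70%/30% Percoll gradient. Cells were surface-stained with fluorochrome antibodies, including CD4, CD11b, CD11c and MHC-II, and analysed by flow cytometry.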
(In general: A flow cytometer gives signals particle by particle.)

The nature of series [3]: AUC (0 to t) in Sprague-Dawley rat at 10 mg/kg, iv administered as single dose by LC/MS analysis. It is filed as ADME, organism-based. Particulars: in vivo. The method in brief:
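Single dose in rats; venous blood (100 µL) drawn at 0, 0.5, 1, 2, 4, 8 and 12 h, plasma separated by centrifugation and held at -20 °C. Compound measured by LC/MS; Cmax, Tmax, t1/2 and AUC derived from the concentration–time data.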

In series [4] the target is RAC-alpha serine/threonine-protein kinase (Mus musculus) (UniProt P31750). Kind of series: Stimulation of AKT phosphorylation at 308 residue in mouse RAW264.7 cells at 300 nM measured after 4 to 24 hrs by Western blot analysis. The series is classed as cell-based. Summed up:
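Cell lysates separated by SDS-PAGE, transferred to PVDF and probed for Akt, p-Akt(308), p-Akt(473), Stat3, p-Stat3(Y705), Stat6 and p-Stat6; ECL detection, GAPDH as loading control.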
A general note: Immunoblotting shows a protein as a band on a membrane.

For series [5], the system named is BMDM. Kind of series: Inhibition of LPS-induced M1 polarization in C57BL/6J mouse BMDM cells assessed as down regulation of CD86 expression at 300 nM measured after 24 hrs by FACS analysis. The series is classed as functional, cell-based. Summed up: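 BMDMs pretreated with 50 ng/ml LPS for 24 h, then given compound (300 nM, or a range of concentrations) for 24 h. Stained for F4/80 and CD86; % CD86+F4/80+ cells read by flow cytometry. Mean ± SEM, at least three independent experiments.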

For series [6], the system named is RAW264.7. The series can be described thus: Modulation of M2 polarization in mouse RAW264.7 cells assessed as up regulation of CCR2 mRNA expression at 300 nM measured after 24 hrs by qRT-PCR analysis. The series is classed as functional, cell-based.
The subject of series [7] is Mus musculus. The series can be described thus: Antiinflammatory activity in C57BL/6J mouse model of MOG (35 to 55 residues)/pertussis toxin/complete Freund's adjuvant-induced experimental allergic encephalomyelitis assessed as reduction in infiltration in spinal cord at 200 mg/kg, ig administered daily starting from 7 days post-immunization measured after 14 days post-immunization by H and E staining based microscopic analysis. It is filed as functional, organism-based. Summed up:
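EAE mice dosed daily in saline from day 7 were perfused with PBS and fixed in 4% PFA on day 14; spinal cords were taken. For LFB, frozen OCT sections sat 3 h in 0.1% Luxol Fast Blue at 56-60°C, were differentiated in 0.05% lithium carbonate for 10-12 s, cleared in 70% ethanol, dehydrated and mounted. For H&E, paraffin sections were stained to assess inflammation.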

Series [8] deals with BMDM. Kind of series: Modulation of M2 polarization in C57BL/6J mouse BMDM cells assessed as up regulation of Arg1 mRNA expression at 300 nM measured after 24 hrs by qRT-PCR analysis. The series is classed as functional, cell-based. The method in brief:
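BMDMs treated 24 h with 300 nM compound at 37 °C, 5% CO2. Trizol RNA extraction, then qRT-PCR for Arg1, Mrc1 and Fizz1 mRNA. Mean ± SEM.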

Series [9] relates to RAW264.7. Kind of series: Inhibition of M1 polarization in mouse RAW264.7 cells assessed as down regulation of CD80 mRNA expression at 300 nM measured after 24 hrs by qRT-PCR analysis. It is filed as functional, cell-based.
Series [10] can be described thus: Toxicity in ICR mouse assessed as adverse effect at 400 mg/kg, ig administered daily for 14 days. It is filed as organism-based. As to conditions: in vivo, po, 336 h. The method in brief: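 Repeated-dose study in healthy mice over 14 days. Read-outs were body weight change, serum parameters, and organ-to-body and organ-to-brain weight ratios.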

Calls of active or inactive are those of the source. The calls are words filed in the database; no cut-off is given here.

RAC-alpha serine/threonine-protein kinase (Mus musculus), sequence (P31750 whole entry): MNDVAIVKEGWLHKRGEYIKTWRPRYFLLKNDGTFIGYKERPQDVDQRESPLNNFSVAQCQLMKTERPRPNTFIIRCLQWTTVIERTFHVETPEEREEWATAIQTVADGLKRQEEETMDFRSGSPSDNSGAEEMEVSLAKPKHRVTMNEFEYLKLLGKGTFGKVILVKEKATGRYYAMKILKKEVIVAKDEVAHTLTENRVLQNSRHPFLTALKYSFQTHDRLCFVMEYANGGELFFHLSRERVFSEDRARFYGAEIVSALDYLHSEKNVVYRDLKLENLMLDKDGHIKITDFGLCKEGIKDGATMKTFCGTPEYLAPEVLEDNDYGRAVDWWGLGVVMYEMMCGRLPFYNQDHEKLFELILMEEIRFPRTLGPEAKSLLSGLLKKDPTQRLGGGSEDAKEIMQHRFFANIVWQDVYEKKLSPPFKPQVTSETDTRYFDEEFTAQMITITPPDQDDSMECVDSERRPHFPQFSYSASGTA

Consider `Cl.Cn1ncc(Cl)c1-c1ccc(C(=O)N[C@@H]2CNCC[C@H]2c2cccc(F)c2)cc1`, for which the inhibition result in series [1], in series [5] and in [9] was “Active” throughout. The result in series [2] was inactive. Besides, in [3], the AUC(0-t) came to 1840 ng·h/mL. Also, the result in [4], in [6], in [7] and in series [8] was Active. Further, the Activity entry in [10] is on record as “Non-Toxic”.

For orientation: AUC(0-t) means the area under the concentration-time curve up to a stated or last time point. Low readings indicate less exposure, high ones more exposure.
